Activity calls are given as the source filed them.
What was measured:
HL-60 [1] = test: Cytoprotective activity against actinomycin D-induced apoptosis in human HL60 cells assessed as increase in cell viability at 10 uM incubated for 1 hr followed by actinomycin D stimulation measured after 6 hrs by Alamar blue assay; assay type: functional, cell-based
Summary of the method: (§1)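 HL-60 cells given a death inducer with or without test agent (10 μM) or Z-VAD (100 μM). Inducers were actinomycin D 1 μM for 6 h, camptothecin 1 μM for 6 h, etoposide 100 μM for 4 h, FasL 100 ng/mL for 18 h, H2O2 100 μM for 3 h, and TBHP 30 μM for 3 h. Viability read by AlamarBlue.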

H9c2 [2] = test: Cytoprotective activity against TBHP-induced necrosis in rat H9c2 cells incubated for 4 hrs by LDH release assay; assay type: functional, cell-based; conditions: H9c2, 4 h
Summary of the method: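 Rat cardiomyoblast H9c2 cells treated with TBHP (300 μM) with or without test compound; necrotic cell death quantified by LDH release assay.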

HL-60 [3] = test: Cytoprotective activity against etoposide-induced apoptosis in human HL60 cells assessed as increase in cell viability at 10 uM incubated for 1 hr followed by etoposide stimulation measured after 4 hrs by Alamar blue assay; assay type: functional, cell-based; summary of the method: as §1
Jurkat [4] = test: Cytoprotective activity against Z-VAD-induced necroptosis in human Jurkat cells assessed as increase in cell viability at 10 uM incubated for 1 hr followed by Z-VAD stimulation by phase contrast microscopy; assay type: functional, cell-based
Summary of the method: (§2)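 Jurkat necroptosis induced with FasL (100 ng/mL, 20 h) together with Z-VAD (100 μM) or cycloheximide (5 μM). Test agents were run at 10 μM alongside a necroptosis inhibitor at 30 μM. Viability read by AlamarBlue; morphology examined by phase-contrast imaging.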

HL-60 [5] = test: Cytoprotective activity against H2O2-induced necrosis in human HL60 cells assessed as increase in cell viability at 10 uM incubated for 1 hr followed by H2O2 stimulation measured after 3 hrs by Alamar blue assay; assay type: functional, cell-based; summary of the method: as §1
HL-60 [6] = test: Cytoprotective activity against TBHP-induced necrosis in human HL60 cells assessed as increase in cell viability at 10 uM incubated for 1 hr followed by TBHP stimulation measured after 3 hrs by Alamar blue assay; assay type: functional, cell-based; summary of the method: as §1
Jurkat [7] = test: Cytoprotective activity against Z-VAD-induced necroptosis in human Jurkat cells assessed as increase in cell viability at 10 uM incubated for 1 hr followed by Z-VAD stimulation by Alamar blue assay; assay type: functional, cell-based; summary of the method: as §2
HL-60 [8] = test: Cytoprotective activity against camptothecin-induced apoptosis in human HL60 cells assessed as increase in cell viability at 10 uM incubated for 1 hr followed by camptothecin stimulation measured after 6 hrs by Alamar blue assay; assay type: functional, cell-based; summary of the method: as §1
Jurkat [9] = test: Cytoprotective activity against FasL-induced apoptosis in human Jurkat cells assessed as increase in cell viability at 10 uM incubated for 1 hr followed by FasL stimulation measured after 18 hrs by Alamar blue assay; assay type: functional, cell-based
Summary of the method: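 Jurkat cells exposed to FasL (100 ng/mL, 18 h) with or without test agent (10 μM) or Z-VAD (100 μM). Viability measured by AlamarBlue and morphology by phase-contrast imaging.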

Jurkat [10] = test: Cytoprotective activity against CHX-induced necroptosis in human Jurkat cells assessed as increase in cell viability at 10 uM incubated for 1 hr followed by CHX stimulation by phase contrast microscopy; assay type: functional, cell-based; summary of the method: as §2
[11] = Solubility of the compound in water; assay type: physicochemical; conditions: buffer
Jurkat [12] = test: Cytoprotective activity against CHX-induced necroptosis in human Jurkat cells assessed as increase in cell viability at 10 uM incubated for 1 hr followed by CHX stimulation by Alamar blue assay; assay type: functional, cell-based; summary of the method: as §2
Jurkat [13] = test: Cytoprotective activity against FasL-induced necroptosis in human Jurkat cells assessed as increase in cell viability at 10 uM incubated for 1 hr followed by FasL stimulation measured after 20 hrs by Alamar blue assay; assay type: functional, cell-based; summary of the method: as §2
HL-60 [14] = test: Cytoprotective activity against H2O2-induced apoptosis in human HL60 cells assessed as increase in cell viability at 10 uM incubated for 1 hr followed by H2O2 stimulation measured after 4 hrs in presence of caspase inhibitor Z-VAD by phase contrast microscopy; assay type: functional, cell-based
Summary of the method: (§3)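 HL-60 cells exposed to low-level H2O2 (30 μM, 4 h) with or without test agent (10 μM) or Z-VAD (100 μM). Viability read by AlamarBlue; morphology by phase-contrast imaging.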

HL-60 [15] = test: Cytoprotective activity against H2O2-induced necrosis in human HL60 cells incubated for 1 hr followed by H2O2 stimulation by LDH release assay; assay type: functional, cell-based; conditions: HL-60, 1 h
Summary of the method: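 Necrosis of HL-60 cells induced by H2O2 and quantified as lactate dehydrogenase release from the cytosol; IC50 derived.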

HL-60 [16] = test: Cytoprotective activity against H2O2-induced necrosis in human HL60 cells assessed as increase in cell viability at 10 uM incubated for 1 hr followed by H2O2 stimulation measured after 4 hrs in presence of caspase inhibitor Z-VAD by phase contrast microscopy; assay type: functional, cell-based; summary of the method: as §3
[17] = Stability in rat liver S9 fraction at 5 uM after 30 mins by HPLC method; assay type: ADME, subcellular; conditions: s9, 0.5 h
HL-60 [18] = test: Cytoprotective activity against Fas ligand-induced apoptosis in human HL60 cells assessed as increase in cell viability at 10 uM incubated for 1 hr followed by Fas ligand stimulation measured after 18 hrs by Alamar blue assay; assay type: functional, cell-based; summary of the method: as §1
H9c2 [19] = test: Cytotoxicity against rat H9c2 cells at 30 uM; assay type: cell-based; conditions: h9c2, 30 µM
HL-60 [20] = test: Cytoprotective activity against H2O2-induced necrosis in human HL60 cells assessed as increase in cell viability at 10 uM incubated for 1 hr followed by H2O2 stimulation measured after 4 hrs by Alamar blue assay; assay type: functional, cell-based; summary of the method: as §3
HL-60 [21] = test: Cytoprotective activity against H2O2-induced apoptosis in human HL60 cells assessed as increase in cell viability at 10 uM incubated for 1 hr followed by H2O2 stimulation measured after 4 hrs in presence of caspase inhibitor Z-VAD by Alamar blue assay; assay type: functional, cell-based; summary of the method: as §3
Jurkat [22] = test: Cytoprotective activity against FasL-induced necroptosis in human Jurkat cells assessed as increase in cell viability at 10 uM incubated for 1 hr followed by FasL stimulation measured after 20 hrs by phase contrast microscopy; assay type: functional, cell-based; summary of the method: as §2
HL-60 [23] = test: Cytoprotective activity against H2O2-induced necrosis in human HL60 cells assessed as increase in cell viability at 10 uM incubated for 1 hr followed by H2O2 stimulation measured after 4 hrs by phase contrast microscopy; assay type: functional, cell-based; summary of the method: as §3
HL-60 [24] = test: Cytoprotective activity against H2O2-induced necrosis in human HL60 cells assessed as increase in cell viability at 10 uM incubated for 1 hr followed by H2O2 stimulation measured after 4 hrs in presence of caspase inhibitor Z-VAD by Alamar blue assay; assay type: functional, cell-based; summary of the method: as §3

CCCCCNC1=C(c2cn(C)c3ccccc23)C(=O)N(C)C1=O
3900 nM: IC50 (H9c2 [2])
Unstable: Stability [17]
Insoluble: solubility [11]
active: Activity (HL-60 [5]) | Activity (HL-60 [6]) | Activity (HL-60 [14]) | Activity (HL-60 [16]) | Activity (HL-60 [20]) | Activity (HL-60 [21]) | Activity (HL-60 [23]) | Activity (HL-60 [24])
inactive: Activity (HL-60 [1]) | Activity (HL-60 [3]) | Activity (Jurkat [4]) | Activity (Jurkat [7]) | Activity (HL-60 [8]) | Activity (Jurkat [9]) | Activity (Jurkat [10]) | Activity (Jurkat [12]) | Activity (Jurkat [13]) | Activity (HL-60 [18]) | Activity (Jurkat [22])
Non-Toxic: Activity (H9c2 [19])
250 nM: IC50 (HL-60 [15])

Source: ChEMBL document CHEMBL4251693, “Indolylmaleimide Derivative IM-17 Shows Cardioprotective Effects in Ischemia-Reperfusion Injury” (ACS Med Chem Lett, 2018)
